Assay [1] concerns HeLa. Kind of assay: Induction of apoptosis in human HeLa cells assessed as activation of caspase 8 after 48 hrs by fluorescence assay relative to control. It counts as functional. Put shortly:
(§1)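 Fluorogenic substrate assay. 1×10⁶ HeLa cells treated 48 h, lysed in Tris/phosphate buffer pH 7.5 with 1% Triton X-100. Lysate incubated 1 h at 37 °C in PIPES assay buffer pH 7.2 (DTT, EDTA, CHAPS, sucrose) with Ac-DEVD-AFC (caspase 3), Ac-IETD-AFC (caspase 8) or Ac-LEHD-AFC (caspase 9). AFC read at excitation 400 nm, emission 480–520 nm; fold RFU over untreated control; mean ± SD of three experiments.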

Assay [2] relates to HeLa. The assay is described as follows: Induction of apoptosis in human HeLa cells assessed as activation of caspase 3 after 48 hrs by fluorescence assay relative to control. It counts as functional. Put shortly:
as §1

Assay [3] deals with HeLa. The assay is described as follows: Induction of apoptosis in human HeLa cells using acridine orange/ethidium bromide staining at IC50 after 48 hrs by fluorescence microscopic analysis. It counts as functional, cell-based. The gist of the method: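 HeLa cells seeded at 75000/well in 24-well plates, treated at IC50 for 48 h, PBS-washed and stained with acridine orange/ethidium bromide mixture (each 100 µg/mL) for 30 min at 37 °C. Apoptotic morphology assessed by fluorescence microscopy; three independent experiments in duplicate.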

Assay [4] has as its system HeLa. Kind of assay: Cell cycle arrest in human HeLa cells assessed as accumulation at G0/G1 phase after 48 hrs by flow cytometry analysis (reference value: 73.1 +/- 1.02%). Format: functional. (Flow cytometry measures light scatter and fluorescence of single cells or particles in a stream.)
In assay [5] the test system is HeLa. Kind of assay: Cell cycle arrest in human HeLa cells assessed as accumulation at S phase after 24 hrs by flow cytometry analysis (reference value: 4.5 +/- 0.2%). It counts as functional.
Assay [6] concerns HeLa. Kind of assay: Induction of apoptosis in human HeLa cells assessed as activation of caspase 9 after 48 hrs by fluorescence assay relative to control. It counts as functional. The gist of the method: as §1
The test system of assay [7] is HeLa. Kind of assay: Induction of apoptosis in human HeLa cells assessed as nuclear condensation using DAPI staining at IC50 after 48 hrs by fluorescence microscopic analysis. It counts as functional, cell-based. The gist of the method: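 They were PBS-washed, stained with DAPI (1 µg/mL in methanol) for 10 min at 37 °C and imaged by fluorescence microscopy. Condensed chromatin or fragmented nuclei scored as apoptotic; three independent experiments.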

Assay [8] relates to HeLa. Kind of assay: Inhibition of TNFalpha-induced NFkappaB activation (unknown origin) expressed in human HeLa cells at IC50 treated 24 hrs before TNFalpha challenge measured after 5 hrs by luciferase reporter gene assay. Format: cell-based.
The subject of assay [9] is HeLa. Kind of assay: Cell cycle arrest in human HeLa cells assessed as accumulation at S phase after 48 hrs by flow cytometry analysis (reference value: 7.2 +/- 0.77%). It counts as functional.
For assay [10], the system named is HeLa. Kind of assay: Cytotoxicity against human HeLa cells after 48 hrs by alamar blue assay. Format: functional, cell-based. Put shortly:
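Alamar blue (resazurin) viability assay. HeLa cells seeded at 5000 cells/well, treated 24 h later with a range of concentrations for 48 h. Alamar blue (0.2 mg/mL) was then added for 2–4 h and absorbance read at 570 and 595 nm. Survival is percent of untreated control; IC50 taken from the concentration–response curves; three experiments in triplicate.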
(The colour change of resazurin is a common sign of viable cells or microbes.)

For assay [11], the system named is HeLa. The assay is described as follows: Cell cycle arrest in human HeLa cells assessed as accumulation at G2/M phase after 24 hrs by flow cytometry analysis (reference value: 13.2 +/- 0.48%). It counts as functional.
For assay [12], the system named is HeLa. Kind of assay: Cell cycle arrest in human HeLa cells assessed as accumulation at G0/G1 phase after 24 hrs by flow cytometry analysis (reference value: 80.7 +/- 0.47%). It counts as functional.
Assay [13] relates to HeLa. Kind of assay: Cell cycle arrest in human HeLa cells assessed as accumulation at sub-G0 phase after 24 hrs by flow cytometry analysis (reference value: 1.2 +/- 0.29%). Format: functional.
Assay [14] deals with HeLa. Kind of assay: Induction of apoptosis in human HeLa cells assessed as loss of mitochondrial membrane potential using JC-1 staining after 48 hrs by fluorescence microscopic analysis. Format: functional, cell-based. The gist of the method: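 Treated cells (48 h, 24-well plates) were given JC-1 diluted in medium and incubated 10 min at 37 °C (or 15 min at RT), washed twice in PBS and viewed by fluorescence microscopy. Orange/red fluorescence marks intact membrane potential; green marks its loss. Confirmed in three independent experiments.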

In assay [15] the test system is HeLa. The assay is described as follows: Cell cycle arrest in human HeLa cells assessed as accumulation at sub-G0 phase after 48 hrs by flow cytometry analysis (reference value: 2.3 +/- 0.37%). It counts as functional.
Assay [16] relates to HeLa. The assay is described as follows: Cell cycle arrest in human HeLa cells assessed as accumulation at G2/M phase after 48 hrs by flow cytometry analysis (reference value: 16.6 +/- 0.16%). It counts as functional.

Structures are written as SMILES. The source made the active and inactive calls. The calls are words filed in the database; no cut-off is given here.

A word on the inhibition: it is the drop in the measured response relative to a control, in per cent. A word on the IC50: it is the midpoint of a concentration-inhibition curve.

`COc1cc(/C=C/C(=O)c2sc(Nc3ccc(Cl)cc3)nc2N)ccc1O`: the “fold change (FC)” value came out at 0.9 in assay [1], 1.5 in assay [2] and 2.3 in [6]. In addition, the outcome in assay [3], in assay [7] and in assay [14] was Active. The Activity in assay [4] came to 38%; in assay [5] it was 4.4%; in [9], 14.2%; in assay [11], 27.2%; in assay [12], 64.7%; in [13], 3.4%. The values for the Activity in [15] and in assay [16] were 16.7% and 28.2%, respectively. The compound also showed an inhibition in [8] of 87%. In assay [10], the IC50 came out at 60 µM.

Take `COc1ccc(Nc2nc(Nc3ccc(Cl)cc3)c(C(=O)c3c[nH]c4ccccc34)s2)cc1`: the “fold change (FC)” value in assay [1] is 1.54; in assay [2], 2.4; in [6], 4.4. In addition, the outcome in [3], in assay [7] and in [14] was Active. Further, the Activity worked out at 38.53% in assay [4]; 10.19% in [5]; 7.69% in [9]; 17.51% in [11]; 59.13% in assay [12]; 13.17% in assay [13]. Also, the Activity in assay [15] is given as 42.37%; in assay [16] it was 9.78%. In assay [8], the inhibition stood at 72%. Also, in assay [10], the IC50 stood at 20 µM.

`COc1ccc(Nc2nc(N)c(C(=O)c3c[nH]c4ccccc34)s2)cc1`: the “fold change (FC)” value in assay [1] turned out to be 1.1; in [2] it was 2.8; in assay [6], 1.6. The outcome in assay [3], in assay [7] and in assay [14] was Active. The Activity in [4] is reported as 24%; in [5], 4.2%; in assay [9] it was 7.8%; in assay [11] it was 35.3%; in [12], 43.2%; in assay [13] it was 16.7%. Moreover, the Activity in assay [15] is given as 49%; in [16], 12.5%. In addition, the inhibition in [8] was 34%. Moreover, the IC50 in [10] worked out at 1 µM.

With `COc1ccc(/C=C/C(=O)c2sc(Nc3ccc(Cl)cc3)nc2N)cc1O`, the “fold change (FC)” value in [1] turned out to be 1.2; in [2], 2.2; in assay [6], 2.6. Further, the result in assay [3], in [7] and in [14] was Active. Further, the Activity in [4] came to 15%; in [5], 6.8%; in [9] it was 9%; in [11], 51.4%; in [12] it was 15.37%; in assay [13], 25.8%. In addition, the Activity in assay [15] is listed as 35%; in [16] it was 35.8%. In [8], the inhibition was 56%. This compound showed an IC50 in assay [10] of 30 µM.

With `Nc1nc(Nc2ccc(Cl)cc2)sc1C(=O)c1c[nH]c2ccccc12`, the “fold change (FC)” value was 0.96 in assay [1], 2.5 in assay [2] and 2.5 in assay [6]. Further, the result in [3], in [7] and in [14] was Active. Moreover, the Activity turned out to be 13.75% in assay [4]; 8.12% in assay [5]; 8.95% in [9]; 11.8% in assay [11]; 56.34% in [12]; 23.74% in assay [13]. Besides, the Activity in assay [15] is reported as 55.33%; in [16], 21.56%. In assay [8], the inhibition worked out at 80%. In addition, the IC50 in assay [10] came out at 45 µM.

As for `COc1cc(/C=C/C(=O)CC(=O)/C=C/c2ccc(O)c(OC)c2)ccc1O` [CURCUMIN], the results for the “fold change (FC)” value in assay [1], in assay [2] and in assay [6] were 1.4, 2.1 and 1.7, respectively. In [8], the inhibition stood at 79%. Further, the outcome in [14] was Active.

Source of the values: ChEMBL document CHEMBL2375232, “4-Amino-2-arylamino-5-indoloyl/cinnamoythiazoles, analogs of topsentin-class of marine alkaloids, induce apoptosis in HeLa cells” (Eur J Med Chem, 2013).
